MC4R barr agon – agonists of human melanocortin 4 receptor (MC4R) beta-arrestin; P32245; U2OS MC4R beta-arrestin complementation, luminescence; percent of melanotan II response, DMSO zero; activation, % at 8.9 µM; 360,000 tested, 0.98% active; AID 540308;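 active = activation above a per-plate cutoff, the mean activation of sample wells on that plate plus 3 SD, cut at about 8% in these data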
Target sequence (P32245 whole entry, looked up): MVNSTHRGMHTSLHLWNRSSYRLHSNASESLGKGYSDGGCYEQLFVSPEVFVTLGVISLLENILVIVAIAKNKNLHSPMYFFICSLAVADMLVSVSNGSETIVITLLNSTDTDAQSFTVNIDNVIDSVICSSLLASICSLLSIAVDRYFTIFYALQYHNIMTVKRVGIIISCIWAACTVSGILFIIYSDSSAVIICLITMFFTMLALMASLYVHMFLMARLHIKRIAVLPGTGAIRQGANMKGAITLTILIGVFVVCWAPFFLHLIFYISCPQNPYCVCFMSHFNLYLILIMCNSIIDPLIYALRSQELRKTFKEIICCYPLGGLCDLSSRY
MC4R antagonist – antagonists of human melanocortin 4 receptor (MC4R); P32245; MC4R-expressing cells, MTII-stimulated cAMP, LANCE TR-FRET; inhibition, % at 6.5 µM; 360,000 tested, 0.48% active; AID 540295;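 active = inhibition above its plate's cutoff, the mean of tested wells on that plate plus 3 SD, cut at about 29% in these data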;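 also: 0% = Melanotan II alone and 100% = Melanotan II plus saturating MCL0020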
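Test system: U2OS cells stably expressing human melanocortin 4 receptor (MC4R); also added: Melanotan II challenge; compound: 6.5 µM single dose; timing: 30-min compound preincubation, 1-h Melanotan II challenge, 1-h detection, room temperature; signal: Eu-cAMP/anti-cAMP TR-FRET, emission 671 nm; repeats: one well per compound, no replicates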
AHR activator – activates the human aryl hydrocarbon receptor. P35869. AHR-responsive luciferase reporter cells, luminescence. activation, % at 5 µM. 320,000 tested, 2.5% active. AID 2796; in the data active = activation above about 47%;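 also: 0% = vehicle wells and 100% = reference agonist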
GAA850 FXN act – frataxin GAA850 promoter activation; HEK293 lucGAA850 FXN promoter luciferase reporter, 24 h; percent of 10 µM SAHA response; activation, % at 6 µM; 360,000 tested, 0.56% active; AID 540364;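 active = activation above the average of all compounds screened plus 3 SD, cutoff fixed separately per campaign, cut at about 7.5% in these data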;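 also: 0% = DMSO wells and 100% = 10 µM SAHA wells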
HTR2A ag – activates the mouse 5-HT2A serotonin receptor; P35363; CHO-K1 mHTR2A beta-arrestin complementation, luminescence; percent of 30 µM serotonin response; activation, % at 7.6 µM; 360,000 tested, 0.66% active; AID 624169;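 active = activation above a run cutoff, the mean activation of all tested compounds plus 3 SD, cut at about 14% in these data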;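 also: 0% = plate median of compound wells and 100% = 30 µM serotonin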
GAA30 FXN cntr – GAA30 FXN promoter activation counter-screen. AID 588350. HEK293 lucGAA30 FXN promoter luciferase, 24 h; DMSO = 0%, 5 µM ipriflavone = 100%. 1,900 tested, 66% active. shares compounds with GAA850 FXN act. activation, % at 6 µM;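 active = mean activation above the mean of solvent-only control wells plus 3 SD, cut at about 22% in these data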;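 also: counterscreen of GAA850 promoter hits where activity marks nonselective or luminescence artifacts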
FXN GAA850 conf – confirmation of GAA850 frataxin (FXN) promoter activators. HEK293 lucGAA850 FXN promoter luciferase reporter, 24 h; 100% = activation by SAHA. activation, % at 6 µM. 1,900 tested, 86% active. shares compounds with GAA850 FXN act;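 active = mean activation above a set limit taken from the primary screen, cut at about 8% in these data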;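 also: 0% = DMSO wells and 100% = 10 µM SAHA wells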
Numbers without * were called inactive; nt = no result shown. Hits are enriched below; roughly 4.7% of the tested compounds scored in any of these assays.

SMILES	MC4R barr agon	MC4R antagonist	AHR activator	GAA850 FXN act	HTR2A ag	GAA30 FXN cntr	FXN GAA850 conf
O=C(NCc1ccco1)c1cc(-c2cccs2)on1	-1.1	8.4	1.8	25.9*	-3.2	150.2*	55.6*
CCCN(CCC)C(=O)C(c1ccccc1)C1(O)CCCCC1 (stereo not drawn)	0.1	10.6	nt	0.9	-1.7	nt	nt
Cc1ccc(C(=O)CC2(O)C(=O)N(C)c3ccccc32)s1 (stereo not drawn)	0.5	0.7	-1.1	0.4	1.2	nt	nt
CCOC(=O)c1sc(NC(=O)CSc2nnnn2-c2ccccc2)nc1C	7.4	24.8	2.6	-0.5	-2.8	nt	nt
COc1ccc(NS(=O)(=O)c2ccc(F)c(Cl)c2)cn1	-0.6	1.1	0.3	1.5	4.4	nt	nt
COc1ccccc1NC(=O)COC(=O)c1cc(C)nc2ccccc12	0.1	7.7	2.6	-0.2	1.4	nt	nt
COc1ccc2nc(-c3ccccc3)[nH]c(=O)c2c1	-2.4	-0.4	nt	4.1	0.2	nt	nt
COCOCCn1cc(CN2CCS(=O)(=O)N(Cc3ccc(-c4cccc(CO)c4)cc3)C(C)C2=O)nn1 (stereo not drawn)	-0.1	6.7	nt	-0.9	-3.0	nt	nt
Cc1cccc(NC(=O)CSCC(=O)Nc2cc(C(F)(F)F)ccc2N2CCOCC2)c1	-0.9	0.4	nt	13.7*	-4.0	-1.0	9.4*
CNc1nc(NCCOc2ccccc2Cl)c2sccc2n1	2.0	0.1	nt	9.0*	-7.5	23.9*	11.5*
C=CCSc1nc(N)c2c(C)c(C)sc2n1	-2.4	-3.1	11.0	8.2*	-4.1	54.6*	20.0*
C=CCSc1nc(N)c(NC(=O)c2ccco2)c(=O)[nH]1	1.2	5.6	-0.9	14.1*	1.0	27.8*	9.8*
C=C(c1ccc2nc(NC(=O)OC)[nH]c2c1)c1cccs1	-1.1	-13.0	nt	5.6	-2.3	nt	nt
CCN1C(=O)[C@H]2[C@@H](c3ccc(C)cc3)N[C@]3(CCCN(Cc4ccc(Cl)cc4)C3=O)[C@H]2C1=O	-1.4	0.1	nt	-3.6	-5.1	nt	nt
COc1cccc(C(=O)NCCS(=O)(=O)N2CCN(c3ccccc3)CC2)c1OC	1.2	2.3	nt	1.0	-2.2	nt	nt
CC(C)OP(=O)(Nc1cccc2ccccc12)OC(C)C	-0.3	5.0	0.8	11.7*	-2.8	25.1*	11.6*
COc1cc2c(cc1OC)-c1cc(NC3CCCCCCC3)nc(=O)n1CC2	0.9	-2.8	6.4	8.1*	1.3	14.8	12.8*
Cn1c(CC(=O)Nc2ccccc2)c(Sc2ccccc2)c2ccccc21	6.1	-0.3	16.4	1.5	-2.5	nt	nt
CCOc1cc(-c2nc3ccccc3s2)ccc1O	2.8	1.1	1.7	9.4*	-1.3	98.7*	28.7*
CCSc1ccc(-c2cccc([N+](=O)[O-])c2)nn1	-3.0	9.7	4.1	8.5*	2.3	97.4*	28.5*
CCOC(=O)c1[nH]c(C)c(CC(C)C)c1C	-0.2	-7.4	-0.6	8.5*	3.6	40.1*	15.4*
S=C(NC12CC3CC(CC(C3)C1)C2)N1CCCC1	-1.1	6.4	-2.6	9.4*	0.1	26.6*	10.8*
O=C(NC(Cc1ccc(O)cc1)C(=O)O)c1ccco1 (stereo not drawn)	-1.1	-6.1	0.1	3.9	3.9	nt	nt
O=C(Nc1ccccc1-c1ccccc1)c1cnccn1	-0.7	4.2	-0.6	9.0*	1.4	41.3*	22.1*
COc1cccc(/C=N/Nc2nc(Nc3ccccc3)nc(-n3nc(C)cc3C)n2)c1O	-9.9	9.9	60.1*	12.3*	-31.3	-37.0	15.0*
SMILES	MC4R barr agon	MC4R antagonist	AHR activator	GAA850 FXN act	HTR2A ag	GAA30 FXN cntr	FXN GAA850 conf
O=C(c1ccc(Cl)c([N+](=O)[O-])c1)N1CCN(S(=O)(=O)c2ccc(Cl)cc2)CC1	-0.5	11.1	0.7	-2.1	-1.9	nt	nt
COc1ccccc1NC(=O)CN1CCC(n2c(C)nc3cc(F)ccc32)CC1	-1.4	-10.5	3.6	9.1*	9.7	0.7	7.8*
COc1ccc(C2=Nn3c(nnc3C3CCCCC3)SC2)cc1OC	1.0	-37.0	14.2	13.1*	6.9	13.8	13.2*
CN(C)CCN(C(=O)C1=COCCO1)c1nc2ccc(F)cc2s1	-2.1	6.0	8.6	1.6	-8.5	nt	nt
O=C(NCC1CCCO1)c1cc(-c2ccc(F)cc2)no1 (stereo not drawn)	1.2	15.3	12.0	11.2*	-1.9	84.8*	31.3*
Cc1nn(-c2ccccc2Cl)c(Cl)c1/C=N/Nc1cccc(C(=O)O)c1	-2.4	-18.5	-7.7	7.8*	7.7	119.0*	40.5*
O=[N+]([O-])c1ccc(N2CCN(Cc3ccc4c(c3)OCO4)CC2)nc1	-0.2	-3.5	0.5	-0.4	-4.8	nt	nt
CCn1c(C)nc2cc(C(=O)N/N=C/c3ccccc3C)ccc21	-1.8	5.5	-3.6	12.9*	-1.1	93.2*	36.2*
COc1ccc(/C=C/c2ccc3ccccc3[n+]2C)cc1OC	1.0	-17.4	19.0	3.9	-9.2	nt	nt
Nc1ccc(Nc2nc(-c3cc4ccccc4oc3=O)cs2)cc1	-1.3	7.9	-8.2	9.0*	2.8	73.5*	31.8*
CCOc1cc(N2CCOCC2)c(OCC)cc1NC(=O)CN1C(=O)NC2(CCCCC2C)C1=O (stereo not drawn)	-3.6	8.5	nt	1.9	3.9	nt	nt
CCNc1cc2n(c(=O)n1)CCc1cc(OC)c(OC)cc1-2	0.3	-12.5	0.3	9.9*	3.9	6.1	4.8
COc1ccc(CCNC(=O)c2cc(-c3ccccc3)on2)cc1OC	9.5*	14.1	0.9	10.5*	2.7	62.5*	33.1*
Cc1ccc(C(=O)c2c3ccccc3[n+]([O-])n2CCO)cc1	-0.4	0.9	15.2	-0.8	0.2	nt	nt
CCOc1ccccc1C(=O)N/N=C/c1c[nH]c2ccccc12	-1.4	-2.1	30.8	8.2*	-2.5	27.2*	8.9*
CCCc1nnc2n1N=C(c1ccc(OC)c(OC)c1)CS2	-2.4	-21.1	7.9	12.4*	3.1	35.3*	13.0*
O=C(O)c1ccc[n+](Cc2ccc([N+](=O)[O-])cc2)c1	-2.0	14.0	-1.6	-0.8	4.8	nt	nt
CCOC(=O)c1sc(Nc2ccccc2Cl)nc1C	2.4	11.3	-1.6	9.9*	0.3	102.5*	39.8*
COc1cc([N+](=O)[O-])ccc1NC(=O)COC(=O)c1n[nH]c2ccccc12	0.6	2.6	24.2	1.3	-5.2	nt	nt
COc1ccc(C(=O)COC(=O)c2cc(S(=O)(=O)N3CCCCC3)ccc2N2CCOCC2)c(OC)c1	1.4	5.5	1.8	3.0	-0.3	nt	nt
COc1ccc(/C=C(/C(=O)c2cccs2)N2C=CC=CC2=C(C#N)C#N)cc1	-2.9	7.7	nt	13.6*	-0.8	-1.2	21.6*
COc1ccc(Nc2nc(N)nc(CSC(=S)N3CCOCC3)n2)cc1	-2.1	4.4	27.2	7.6*	4.3	83.4*	32.5*
Cn1cnc(S(=O)(=O)N2CCCCC2c2cc(C(=O)Nc3cccc4c3CCCC4)no2)c1 (stereo not drawn)	0.2	2.2	nt	0.6	2.8	nt	nt
